Our source for the zone of inhibition and MIC values is ChEMBL document CHEMBL1153755, “Convenient synthesis and antimicrobial evaluation of some novel 2-substituted-3-methylbenzofuran derivatives” (2009).

Each structure is given as a SMILES string. In brackets after ≈: the same amount, converted by molar mass.

What all share (format): functional
The subject of test [1] is Aspergillus fumigatus. In words: Antifungal activity against Aspergillus fumigatus at 100 ug after 24 to 48 hrs by diffusion agar technique. The conditions noted are these: read-out: IZ. In a few lines:
(§1)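 Fungal isolates (RCMB collection) are seeded into malt extract agar (pH 5.4) and tested by hole-plate diffusion. Each 1 cm well receives 100 μL of a 5 mg/ml DMSO solution, with DMSO as control. Plates sit 1 h at 4 °C, then incubate at 28 °C. Zone diameter is measured after 24-48 h. Terbinafin is the standard.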

Test [2] concerns Aspergillus niger. Put plainly: Antifungal activity against Aspergillus niger at 100 ug after 24 to 48 hrs by diffusion agar technique. The conditions noted are these: read-out: IZ. In a few lines:
as §1

In test [3] the test system is Penicillium italicum. In words: Antifungal activity against Penicillium italicum at 100 ug after 24 to 48 hrs by diffusion agar technique. The following applies: read-out: IZ. In a few lines: as §1
The test system of test [4] is Syncephalastrum racemosum. Put plainly: Antifungal activity against Syncephalastrum racemosum at 100 ug after 24 to 48 hrs by diffusion agar technique. The conditions noted are these: read-out: IZ. In a few lines: as §1
Test [5] has as its system Candida albicans. Put plainly: Antifungal activity against Candida albicans at 100 ug after 24 to 48 hrs by diffusion agar technique. The conditions noted are these: read-out: IZ. In a few lines:
as §1

For test [6], the system named is Staphylococcus aureus. Put plainly: Antibacterial activity against Staphylococcus aureus at 100 ug after 24 to 48 hrs by diffusion agar technique. The following applies: read-out: IZ. In a few lines: (§2)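 Hole-plate agar diffusion on nutrient agar (pH 6.2) seeded with the bacterial isolate (RCMB collection). 1 cm wells hold 100 μL of compound at 5 mg/ml in DMSO; DMSO-filled wells serve as controls. Plates are held 1 h at 4 °C, then incubated at 37 °C. Inhibition zone diameter is read after 24-48 h. Amoxicilline is the reference.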

Test [7] relates to Bacillus subtilis. In words: Antibacterial activity against Bacillus subtilis at 100 ug after 24 to 48 hrs by diffusion agar technique. The following applies: read-out: IZ. An outline of the steps: as §2
Test [8] has as its system Aspergillus niger. Put plainly: Antimicrobial activity against Aspergillus niger by serial dilution technique.
For the next test, the system named is Escherichia coli. Put plainly: Antibacterial activity against Escherichia coli at 100 ug after 24 to 48 hrs by diffusion agar technique. The following applies: read-out: IZ. In a few lines: as §2
The subject of test [9] is Bacillus subtilis. In words: Antimicrobial activity against Bacillus subtilis by serial dilution technique.
For test [10], the system named is Candida albicans. Put plainly: Antimicrobial activity against Candida albicans by serial dilution technique.
A further test deals with Pseudomonas aeruginosa. In words: Antibacterial activity against Pseudomonas aeruginosa at 100 ug after 24 to 48 hrs by diffusion agar technique. The following applies: read-out: IZ. In a few lines: as §2
Test [11] relates to Staphylococcus aureus. In words: Antimicrobial activity against Staphylococcus aureus by serial dilution technique.
Test [12] deals with Aspergillus fumigatus. Put plainly: Antimicrobial activity against Aspergillus fumigatus by serial dilution technique.
Test [13] relates to Syncephalastrum racemosum. Put plainly: Antimicrobial activity against Syncephalastrum racemosum by serial dilution technique.
The subject of test [14] is Penicillium italicum. In words: Antimicrobial activity against Penicillium italicum by serial dilution technique.

As a reminder, the MIC is the lowest concentration that inhibits growth of the organism. High values mean weaker potency, low ones greater potency. For `CCO/C=C(\C#N)C(=O)c1oc2ccccc2c1C`, the zone of inhibition at 100 µg/disc is 19 mm in the test with Aspergillus fumigatus [1]; 18 mm in the test with Aspergillus niger [2]; 10 mm in the test on Penicillium italicum [3]; 22 mm in test [4]; 10 mm in the test with Candida albicans [5]; 13 mm in the test on Staphylococcus aureus [6]. Further, the zone of inhibition at 100 µg/disc in the test on Bacillus subtilis [7] turned out to be 7 mm. In the test with Aspergillus niger [8], the MIC worked out at 250 µg/mL (≈ 979 µM).
`Cc1c(-c2cc(N)n(-c3ccccc3)n2)oc2ccccc12`: the zone of inhibition at 100 µg/disc in the test with Aspergillus fumigatus [1] was found to be 10 mm; with Aspergillus niger [2] it was 7 mm; in the test with Candida albicans [5], 9 mm; with Staphylococcus aureus [6], 4 mm; in the test with Bacillus subtilis [7], 25 mm; in the test with Escherichia coli, 5 mm. Besides, the minimal inhibitory concentration (MIC) against Bacillus subtilis [9] was determined as 250 µg/mL (≈ 864 µM).
Turning to `Cc1c(C(=O)/C(C#N)=N/Nc2ccc(Cl)cc2)oc2ccccc12`, the zone of inhibition at 100 µg/disc with Candida albicans [5] was found to be 16 mm; in the test on Staphylococcus aureus [6], 5 mm. The compound also yielded an MIC with Candida albicans [10] of 250 µg/mL (≈ 740 µM).
As to `Cc1c(C(=O)NN/C=C(\NNC(=O)c2oc3ccccc3c2C)c2ccccc2)oc2ccccc12`, the zone of inhibition at 100 µg/disc stood at 15 mm in the test on Staphylococcus aureus [6], 6 mm with Pseudomonas aeruginosa, 14 mm in the test on Bacillus subtilis [7] and 5 mm with Escherichia coli. In addition, in the test with Staphylococcus aureus [11], the MIC is 500 µg/mL (≈ 1040 µM).
With `Cc1c(C(=O)NN/C=C(\NNC(=O)c2oc3ccccc3c2C)c2ccc(Cl)cc2)oc2ccccc12`, the zone of inhibition at 100 µg/disc came to 10 mm with Aspergillus fumigatus [1]; 5 mm in the test on Aspergillus niger [2]; 6 mm in [4]; 4 mm in the test on Staphylococcus aureus [6]; 4 mm with Bacillus subtilis [7]; 3 mm in the test on Escherichia coli. This compound also registered an MIC in the test with Aspergillus fumigatus [12] of 500 µg/mL (≈ 971 µM).
As to `Cc1c(C(=O)/C(C#N)=N/O)oc2ccccc12`, the zone of inhibition at 100 µg/disc in the test with Aspergillus fumigatus [1] was 8 mm; in the test on Aspergillus niger [2], 12 mm; with Candida albicans [5], 18 mm; in the test on Staphylococcus aureus [6], 15 mm; with Bacillus subtilis [7], 20 mm; with Escherichia coli, 8 mm. The compound further registered a minimum inhibitory concentration (MIC) with Bacillus subtilis [9] of 125 µg/mL (≈ 548 µM).
Take `Cc1ccc(N/N=C(\C#N)C(=O)c2oc3ccccc3c2C)cc1`: the zone of inhibition at 100 µg/disc in the test with Aspergillus fumigatus [1] stood at 12 mm; in the test on Candida albicans [5] it was 20 mm; in the test with Staphylococcus aureus [6] it was 4 mm; with Bacillus subtilis [7], 6 mm. 50 µg/mL (≈ 158 µM) was the least that counted as inhibitory against Candida albicans [10] (MIC).
`Cc1c(-c2n[nH]cc2C#N)oc2ccccc12`: the zone of inhibition at 100 µg/disc in the test on Aspergillus fumigatus [1] came out at 20 mm; with Aspergillus niger [2], 6 mm; in [4], 30 mm; with Candida albicans [5], 12 mm; with Staphylococcus aureus [6], 10 mm; with Bacillus subtilis [7] it was 18 mm. The compound further came in with an MIC in [13] of 50 µg/mL (≈ 224 µM).
Turning to `Cc1c(C(=O)NNC(=O)c2oc3ccccc3c2C)oc2ccccc12`, the zone of inhibition at 100 µg/disc with Aspergillus fumigatus [1] stood at 4 mm; in the test on Aspergillus niger [2], 13 mm; in the test with Penicillium italicum [3], 12 mm; in test [4] it was 18 mm; in the test with Candida albicans [5] it was 6 mm; in the test with Staphylococcus aureus [6], 3 mm. Besides, the zone of inhibition at 100 µg/disc in the test on Bacillus subtilis [7] worked out at 12 mm. The MIC (in test [13]; in the test on Penicillium italicum [14]) was 50 µg/mL (≈ 144 µM) throughout.
With `Cc1c(C(=O)Nc2ccccc2C(=O)O)oc2ccccc12`, the zone of inhibition at 100 µg/disc in the test with Penicillium italicum [3] amounted to 13 mm; in test [4] it was 22 mm; in the test on Staphylococcus aureus [6], 3 mm; with Bacillus subtilis [7] it was 12 mm. In addition, the MIC in [13] came to 250 µg/mL (≈ 847 µM).
Regarding `Cc1c(-c2nc3ccccc3c(=O)o2)oc2ccccc12`, the zone of inhibition at 100 µg/disc in the test with Aspergillus fumigatus [1] came out at 8 mm; in the test with Aspergillus niger [2], 5 mm; in the test with Penicillium italicum [3], 6 mm; in test [4], 18 mm; in the test with Candida albicans [5], 7 mm; in the test with Staphylococcus aureus [6], 4 mm. The zone of inhibition at 100 µg/disc in the test with Pseudomonas aeruginosa and with Bacillus subtilis [7] was 8 mm each time. This compound gave an MIC in test [13] of 250 µg/mL (≈ 902 µM).
Regarding `CC1(C)S[C@@H]2[C@H](NC(=O)[C@H](N)c3ccc(O)cc3)C(=O)N2[C@H]1C(=O)O` [AMOXICILLIN], the zone of inhibition at 100 µg/disc in the test on Staphylococcus aureus [6] was found to be 30 mm; in the test on Pseudomonas aeruginosa, 20 mm; with Bacillus subtilis [7], 25 mm; with Escherichia coli, 30 mm.
In the case of `CN(C/C=C/C#CC(C)(C)C)Cc1cccc2ccccc12` [TERBINAFINE], the zone of inhibition at 100 µg/disc turned out to be 30 mm in the test on Aspergillus fumigatus [1]; 25 mm with Aspergillus niger [2]; 20 mm in the test on Penicillium italicum [3]; 35 mm in [4]; 30 mm in the test on Candida albicans [5].
